Test [1] is described as follows: reduced viability of SK-BR-3 breast cancer cells – cell-based, 24 h, human, pilot screen (AID 572;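 active = viability at or below 10% of carrier control in both of two separate runs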;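 also: compound exposure lasted between 18 and 24 h rather than exactly 24 h; 100% = carrier-treated control wells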). The note with it: SK-BR-3 viability, CellTiter-Glo luminescence, at 10 µM, stronger effect = lower value. A general note: In ATP-based viability assays light output follows the ATP content of the culture.
The nature of test [2]: HUVEC growth inhibition – cell-based, human, primary screen (AID 575;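 active = viability at or below 30% in both replicate assays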;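 also: 100% = median of untreated cell wells with 0.1% DMSO on each plate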). The note with it: HUVEC proliferation, CellTiter-Glo luminescence, 72 h; at 10 µM; stronger effect = lower value. An outline of the steps: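 Test system: HUVEC primary cells. Quantity: 1250 endothelial cells in each well. Dosing: single-point 10 µM, DMSO 0.1% final. Incubation: 72 h treatment at 37 °C. Measured by: CTG luminescence. Control set: DMSO cell controls and MePR drug controls. Plate: collagen-coated 384-well format.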

Test [3] can be described thus: H69AR cell proliferation blockers – human, duplicate replicates, primary screen (AID 580;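 active = viability at or under a set limit in both replicates, limit being median viability minus 3 SD, cut at about 48% in these data, passing the limit was not always enough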;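 also: 100% = mean luminescence of untreated wells and 0% = no signal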). The settings on record: H69AR lung tumor cells viability, ATP luminescence, 72 h; at 10 µM; stronger effect = lower value.
Test [4] can be described thus: MRP1 drug-resistance reversers in H69AR cells – cell-based, doxorubicin co-treatment, pilot screen (AID 601;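 active = viability loss from added drug above about 55%, and viability with drug at most 40%, in both replicates, limit read from the data, passing the limit was not always enough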). The note with it: CellTiter-Glo, 72 h, at 10 µM; for differential viability (reversal): stronger effect = higher value.
Test [5] in a line: yeast transport mutant growth inhibition pilot in 384-well plates, post-Golgi transport modulator project (AID 636; in the data active = inhibition above about 31%). The note with it: absorbance 615 nm, about 18 h, stronger effect = higher value.
A short description of test [6]: growth suppression of yeast trafficking mutant, preliminary HTS, modulators of trafficking downstream of Golgi apparatus project, 1536-format plate, OD 615 nm (AID 637). The settings on record: yeast transport mutant growth, absorbance 615 nm, 18 h; stronger effect = higher value.
[7] abbreviates: H69AR cells + 2 uM doxorubicin, measured here: viability with 2 uM doxorubicin, stronger effect = lower value.
[8] abbreviates: H69AR cells, compound alone cytotoxicity.

Activity calls are given as the source filed them. Rule as the data show it, unless noted: active = inhibition above about 30%; inactive = the rest.

Consider `Cc1cnc(C(=O)NCCc2ccc(S(=O)(=O)NC(=O)NC3CCCCC3)cc2)cn1`, for which the viability in test [1] is 94% (inactive); in test [2], 94.9% (inactive); in test [3], 89.3% (inactive); in test [4] (setting [7]) it was 106%; in test [4] (setting [8]), 89.3%. The differential viability (reversal) in test [4] (H69AR cells + 2 uM doxorubicin) is -16.6% (inactive). The values for the inhibition in test [5] and in test [6] were 1.04% (inactive) and 2% (inactive), respectively.

For the compound `Cn1cc(C(=O)NC2CCCCCCC2)c(=O)c2cc(S(=O)(=O)N3CCCC3)ccc21`, the viability is 76.5% (inactive) in test [1]; 79.8% (inactive) in test [2]; 90.9% (inactive) in test [3]; 90.6% in test [4] (setting [7]); 90.9% in test [4] (setting [8]). For the same compound, the differential viability (reversal) in test [4] (H69AR cells + 2 uM doxorubicin) was 0.325% (inactive). In addition, the inhibition in test [5] is -5.95% (inactive); in test [6], -4.67% (inactive).

As for `C=C(C)Cn1c(CCCNC(=O)C(C)(C)C)nc2ccccc21`, the viability in test [1] is 104% (inactive); in test [2] it was 92.9% (inactive); in test [3] it was 102% (inactive); in test [4] (setting [7]), 101%; in test [4] (setting [8]), 102%. In test [4] (H69AR cells + 2 uM doxorubicin), the differential viability (reversal) is 0.305% (inactive). Further, the inhibition in test [5] was -3.47% (inactive); in test [6], -4% (inactive).

In the case of `CCOC(=O)c1c(N)c(C#N)nn1-c1ccccc1C(=O)OC`, the viability is 96% (inactive) in test [1]; 109% (inactive) in test [2]; 92.3% (inactive) in test [3]; 86.2% in test [4] (setting [7]); 92.3% in test [4] (setting [8]). Besides, the differential viability (reversal) in test [4] (H69AR cells + 2 uM doxorubicin) was 6.05% (inactive). Also, the values for the inhibition in test [5] and in test [6] were -5.87% (inactive) and 0.73% (inactive), respectively.

As to `COc1ccccc1N(CC(=O)NC1CCCC1)C(=O)c1csnn1`, the viability in test [1] was 97% (inactive); in test [2] it was 89.7% (inactive); in test [3], 90% (inactive); in test [4] (setting [7]), 57.5%; in test [4] (setting [8]), 90%. The differential viability (reversal) in test [4] (H69AR cells + 2 uM doxorubicin) is 32.5% (inactive). The inhibition was -1.47% (inactive) in test [5] and -8.36% (inactive) in test [6].

As for `COc1ccc(-c2noc(CCCOc3ccccc3)n2)cc1OC`, the viability in test [1] is 78% (inactive); in test [2] it was 103% (inactive); in test [3] it was 93.7% (inactive); in test [4] (setting [7]), 101%; in test [4] (setting [8]) it was 93.7%. In addition, the differential viability (reversal) in test [4] (H69AR cells + 2 uM doxorubicin) is -7.4% (inactive). The values for the inhibition in test [5] and in test [6] were -1.92% (inactive) and 4.91% (inactive), respectively.

With `CC(=O)Nc1nc(C)c(-c2csc(Nc3ccc(O)cc3)n2)s1`, the viability in test [1] is 114% (inactive); in test [2], 19.7% (active); in test [3], 13.3% (active); in test [4] (setting [7]), 18.6%; in test [4] (setting [8]) it was 13.3%. In test [4] (H69AR cells + 2 uM doxorubicin), the differential viability (reversal) is -5.39% (inactive). Moreover, the results for the inhibition in test [5] and in test [6] were -3.95% (inactive) and -6.13% (inactive), respectively.

As for `CC1(C2(O)CC(c3ccccc3)ON2)CCCCC1` (stereo unspecified), the viability in test [1] was 108% (inactive); in test [2], 95% (inactive); in test [3], 84.1% (inactive); in test [4] (setting [7]), 84.4%; in test [4] (setting [8]), 84.1%. The differential viability (reversal) in test [4] (H69AR cells + 2 uM doxorubicin) is -0.32% (inactive). Moreover, the inhibition in test [5] was -4.73% (inactive); in test [6], -2.36% (inactive).

For the compound `COc1ccc(CN(C(=O)CN2C(=O)COc3ccccc32)C2CCCC2)c(OC)c1`, the viability in test [1] is 110% (inactive); in test [2], 87.4% (inactive); in test [3], 92.5% (inactive); in test [4] (setting [7]), 87.9%; in test [4] (setting [8]) it was 92.5%. The differential viability (reversal) in test [4] (H69AR cells + 2 uM doxorubicin) was 4.62% (inactive). The inhibition was -4.52% (inactive) in test [5] and -0.18% (inactive) in test [6].

Take `CC(=O)OCC(=O)[C@H]1CC[C@H]2[C@@H]3CC=C4C[C@@H](O)CC[C@]4(C)[C@H]3CC[C@]12C`: the viability in test [1] is 87% (inactive); in test [2], 44.3% (inactive); in test [3], 96.8% (inactive); in test [4] (setting [7]), 92.3%; in test [4] (setting [8]), 96.8%. For the same compound, the differential viability (reversal) in test [4] (H69AR cells + 2 uM doxorubicin) was 4.54% (inactive). Moreover, the inhibition is -0.65% (inactive) in test [5] and 44.5% (active) in test [6].

Regarding `Cc1ccc2nc(-c3ccc4c(c3)OCCO4)cc(C(=O)O)c2c1`, the viability in test [1] is 89% (inactive); in test [2], 104% (inactive); in test [3], 101% (inactive); in test [4] (setting [7]), 95%; in test [4] (setting [8]), 101%. The differential viability (reversal) in test [4] (H69AR cells + 2 uM doxorubicin) was 5.86% (inactive). The figures for the inhibition in test [5] and in test [6] were -4.73% (inactive) and -6% (inactive), respectively.

Regarding `N#CC1=C(N)N(c2ccc(Oc3ccccc3)cc2)C(=O)C1`, the viability in test [1] is 130% (inactive); in test [2] it was 106% (inactive); in test [3], 90.2% (inactive); in test [4] (setting [7]), 82%; in test [4] (setting [8]), 90.2%. Further, the differential viability (reversal) in test [4] (H69AR cells + 2 uM doxorubicin) is 8.2% (inactive). The inhibition in test [5] was -5.62% (inactive); in test [6], 0.48% (inactive).

For orientation: viability means a read-out of living cells in per cent, often relative to untreated cells. In general, inhibition refers to the relative decrease from the control value, in per cent.

The values are drawn from PubChem BioAssay.
